molecular target: T1, Type-1 angiotensin II receptor B (Rattus norvegicus, UniProt P29089); test: Binding affinity against angiotensin II receptor type 1 (AT1) from rat liver.; conditions: not given
T1 sequence (P29089 whole entry): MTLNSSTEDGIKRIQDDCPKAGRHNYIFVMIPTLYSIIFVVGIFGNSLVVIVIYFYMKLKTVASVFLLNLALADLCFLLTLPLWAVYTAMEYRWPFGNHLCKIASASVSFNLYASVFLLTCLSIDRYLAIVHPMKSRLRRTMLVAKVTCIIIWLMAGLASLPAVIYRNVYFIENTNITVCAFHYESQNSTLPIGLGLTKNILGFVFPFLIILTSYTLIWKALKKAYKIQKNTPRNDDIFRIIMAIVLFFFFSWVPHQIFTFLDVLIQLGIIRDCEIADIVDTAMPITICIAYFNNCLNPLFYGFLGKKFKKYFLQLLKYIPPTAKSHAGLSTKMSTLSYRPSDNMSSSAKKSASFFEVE
Method in brief: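 Compounds were added from DMSO at 100× the final concentration. Samples were filtered on glass-fiber filters presoaked in Tris pH 7.7 with bacitracin and scintillation-counted. Nonspecific binding used 10 μM saralasin. IC50 came from nonlinear mass-action fits of five or six doses or more (mean ± SEM).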

Compound | IC50 [nM]
CCCCc1nc(Cl)c(C(=O)O)n1Cc1ccc(NC(=O)[C@H](Cc2ccccc2)n2cccc2C(=O)O)cc1 | 80
CCCCc1nc(Cl)c(C(=O)O)n1Cc1ccc(-c2ccccc2C(=O)O)cc1 | 92
CCCCc1nc(Cl)c(CO)n1Cc1ccc(NC(=O)[C@H](CCCC)n2cccc2C(=O)OC)cc1 | 590
CCCCc1nc(Cl)c(CC(=O)O)n1Cc1ccc(NC(=O)[C@H](Cc2cccs2)n2cccc2C(=O)O)cc1 | 24
CCCCc1nc(Cl)c(CC(=O)OC)n1Cc1ccc(NC(=O)[C@H](Cc2cccs2)n2cccc2C(=O)OC)cc1 | 800
CCCCc1nc(Cl)c(CO)n1Cc1ccc(NC(=O)[C@H](Cc2ccccc2)n2cccc2C(=O)O)cc1 | 180
CCCCc1nc(-n2cccc2)c(C(=O)OCC)n1Cc1ccc(NC(=O)[C@H](Cc2ccccc2)n2cccc2C(=O)O)cc1 | 2500
CCCCc1nc(Cl)c(CC(=O)OC)n1Cc1ccc(NC(=O)[C@H](Cc2ccccc2)n2ccc(C(=O)OCC)c2C)cc1 | 1470
CCCCc1nc(Cl)c(CC(=O)O)n1Cc1ccc(NC(=O)[C@H](Cc2ccccc2)n2ccc(C(=O)OCC)c2C)cc1 | 140
CCCCc1nc(Cl)c(C(=O)O)n1Cc1ccc(NC(=O)[C@H](Cc2cccs2)n2cccc2C(=O)O)cc1 | 180
CCCCc1nc(Cl)c(CO)n1Cc1ccc(NC(=O)Cn2cccc2C(=O)OC)cc1 | 8370
CCCCc1nc(Cl)c(CC(=O)O)n1Cc1ccc(NC(=O)[C@H](Cc2ccccc2)n2cccc2)cc1 | 210
CCCCc1nc(Cl)c(CO)n1Cc1ccc(NC(=O)C(=O)c2ccccc2)cc1 | 10900
CCCCc1nc(Cl)c(CCC(=O)O)n1Cc1ccc(NC(=O)[C@H](Cc2ccccc2)n2cccc2C(=O)O)cc1 | 22
CCCCc1nc(Cl)c(CC(=O)O)n1Cc1ccc(NC(=O)[C@H](Cc2ccccc2)n2c(C)ccc2C)cc1 | 370
CCc1nc2c(C)cc(C)nc2n1Cc1ccc(NC(=O)[C@H](Cc2ccccc2)n2cccc2C(=O)O)cc1 | 60
CCCCc1nc(Cl)c(CO)n1Cc1ccc(NC(=O)C(Cc2ccccc2)c2nn[nH]n2)cc1 (configuration not stated) | 2600
CCCCc1nc(Cl)c(CO)n1Cc1ccc(NC(=O)[C@H](c2ccccc2)n2cccc2C(=O)OC)cc1 | 1120

Continued, values first:

IC50 [nM] | Compound
2600 | CCCCc1nc(Cl)c(CO)n1Cc1ccc(NC(=O)C(C#N)Cc2ccccc2)cc1 (configuration not stated)
300 | CCCCc1nc(Cl)c(CO)n1Cc1ccc(-c2ccccc2C(=O)O)cc1
20 | CCCCc1ncc(C(=O)O)n1Cc1ccc(NC(=O)[C@H](Cc2ccccc2)n2cccc2C(=O)O)cc1
240 | CCCCc1nc(Cl)c(CC(=O)O)n1Cc1ccc(NC(=O)[C@H](Cc2ccccc2)n2ccc(C(=O)OCC)c2)cc1
500 | CCCCc1nc(Cl)c(CC(=O)OC)n1Cc1ccc(NC(=O)[C@H](Cc2ccccc2)n2cccc2C(=O)OC)cc1
210 | CCCCc1nc(Cl)c(CCC(=O)OC)n1Cc1ccc(NC(=O)[C@H](Cc2ccccc2)n2cccc2C(=O)OC)cc1
140 | CCCCc1nc(Cl)c(CC(=O)O)n1Cc1ccc(NC(=O)[C@H](Cc2ccccc2)n2cccc2C)cc1
330 | CCc1nc2c(C)cc(C)nc2n1Cc1ccc(NC(=O)[C@H](Cc2ccccc2)n2cccc2C(=O)OC)cc1
930 | CCCCc1nc2c(C)cccc2n1Cc1ccc(NC(=O)[C@H](Cc2ccccc2)n2cccc2C(=O)O)cc1
670 | CCCCc1nc(Cl)c(C(=O)O)n1Cc1ccc(NC(=O)[C@H](Cc2cccs2)n2cccc2)cc1
1290 | CCCCc1nc(Cl)c(CC(=O)O)n1Cc1ccc(NC(=O)[C@H](Cc2ccccc2)n2cc(C#N)c3ccccc32)cc1
340 | CCCCc1nc(-n2cccc2)c(C(=O)O)n1Cc1ccc(NC(=O)[C@H](Cc2ccccc2)n2cccc2C(=O)O)cc1
210 | CCCCc1nc(Cl)c(CO)n1Cc1ccc(NC(=O)[C@H](Cc2ccccc2)n2cccc2C(=O)OC)cc1

molecular target: T2, Type-1 angiotensin II receptor B (Rattus norvegicus) (UniProt P29089); test: Binding affinity against angiotensin II (AT1 receptor) from rat liver expressed as % inhibition at 10 e -7 M; conditions: not given
T2 sequence (whole entry): T1 sequence (P29089 whole entry)

Compound | inhibition [%]
CCCCc1nc(Cl)c(CC(=O)OC)n1Cc1ccc(NC(=O)[C@H](Cc2ccccc2)n2ccc(C(=O)OCC)c2)cc1 | 7.2
CCCCc1ncc(C(=O)OC)n1Cc1ccc(NC(=O)[C@H](Cc2ccccc2)n2cccc2C(=O)OC)cc1 | 33
CCCCc1nc(Cl)c(CC(=O)OC)n1Cc1ccc(NC(=O)[C@H](Cc2ccccc2)n2cccc2C)cc1 | 14.8
CCCCc1nc(Cl)c(CC(=O)O)n1Cc1ccc(NC(=O)CCc2ccccc2)cc1 | 7.8

Second part, the compound after the results:

inhibition [%] | Compound
8.1 | CCCCc1nc(Cl)c(CO)n1Cc1ccc(NC(=O)[C@H](Cc2ccccc2)n2cccc2)cc1
11 | CCCCc1nc(Cl)c(C(=O)OC)n1Cc1ccc(NC(=O)[C@H](Cc2cccs2)n2cccc2C(=O)OC)cc1
2.5 | CCCCc1nc(Cl)c(C(=O)OC)n1Cc1ccc(NC(=O)[C@H](Cc2cccs2)n2cccc2)cc1
15 | CCCCc1nc(Cl)c(C(=O)OC)n1Cc1ccc(NC(=O)[C@H](Cc2ccccc2)n2cccc2C(=O)OC)cc1

species on record: Oryctolagus cuniculus; test: Inhibition of Angiotensin II induced contraction of isolated rabbit aortic rings; type: functional; conditions: Aorta
Method in brief: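 Thoracic aortic rings, 4–5 mm, from New Zealand White rabbits (3–4 kg) were held in PSS at 37 °C under 95% O2/5% CO2, with isometric force recorded. Rings were equilibrated 1.5 h, primed with 122 mM KCl and given two 10^-8 M AII control contractions. Compound in DMSO was incubated 10 min before the AII concentration–response was repeated. IC50 is the concentration halving AII contraction relative to the averaged controls.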

Compound | IC50 [nM]
CCCCc1nc(Cl)c(C(=O)O)n1Cc1ccc(NC(=O)[C@H](Cc2ccccc2)n2cccc2C(=O)O)cc1 | 550
CCCCc1nc(Cl)c(CO)n1Cc1ccc(NC(=O)[C@H](Cc2ccccc2)n2cccc2C(=O)O)cc1 | 17000
CCCCc1nc(Cl)c(CC(=O)O)n1Cc1ccc(NC(=O)[C@H](Cc2ccccc2)n2cccc2C(=O)O)cc1 | 520
CCCCc1nc(Cl)c(CC(=O)O)n1Cc1ccc(NC(=O)[C@H](Cc2ccccc2)n2cccc2)cc1 | 6300
CCCCc1nc(Cl)c(CCC(=O)O)n1Cc1ccc(NC(=O)[C@H](Cc2ccccc2)n2cccc2C(=O)O)cc1 | 220

Continued, values first:

IC50 [nM] | Compound
110 | CCCCc1ncc(C(=O)O)n1Cc1ccc(NC(=O)[C@H](Cc2ccccc2)n2cccc2C(=O)O)cc1
14000 | CCCCc1nc(Cl)c(CC(=O)O)n1Cc1ccc(NC(=O)[C@H](Cc2ccccc2)n2ccc(C(=O)OCC)c2)cc1
6400 | CCCCc1nc(Cl)c(CC(=O)O)n1Cc1ccc(NC(=O)[C@H](Cc2ccccc2)n2cccc2C)cc1

Source: ChEMBL document CHEMBL1126713, “Nonpeptide angiotensin II receptor antagonists. 1. Synthesis and in vitro structure-activity relationships of 4-[[[(1H-pyrrol-1-ylacetyl)amino]phenyl]methyl]imidazole derivatives as angiotensin II receptor antagonists” (J Med Chem, 1993)
